In ChEMBL document CHEMBL4689842, “EUbOPEN Chemogenomics Library wave 1” (2021):

Tested on: U2OS
Experiment: Multiplex assay against U2OS
Format: toxicity, cell-based
Conditions: human
Summary of the method: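 Cells were classed with CellPathfinder machine-learning gating, first as Hoechst high-intensity objects or normal cells, then (normal cells) as healthy, pyknosed or fragmented nuclei, and finally (pyknosed cells) as mitotic or apoptotic. Staining of live cells at seeding used Hoechst33342, BioTracker Green Microtubule Cytoskeleton Dye, MitoTracker Red and Annexin V Alexa Fluor 680, with imaging on a CQ1 microscope at 37°C and 5% CO2 after compound addition. Tubulin, mitochondrial-mass and membrane-permeability phenotypes are per cents of healthy-nucleus cells.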

[1] = 12 h, 1 µM, compound concentration 1 uM, replicate 1
[2] = 12 h, 1 µM, compound concentration 1 uM, replicate 2
[3] = 12 h, 10 µM, compound concentration 10 uM, replicate 1
[4] = 12 h, 10 µM, compound concentration 10 uM, replicate 2
[5] = 24 h, 1 µM, compound concentration 1 uM, replicate 1
[6] = 24 h, 1 µM, compound concentration 1 uM, replicate 2
[7] = 24 h, 10 µM, compound concentration 10 uM, replicate 1
[8] = 24 h, 10 µM, compound concentration 10 uM, replicate 2
[9] = 48 h, 1 µM, compound concentration 1 uM, replicate 1
[10] = 48 h, 1 µM, compound concentration 1 uM, replicate 2
[11] = 48 h, 10 µM, compound concentration 10 uM, replicate 1
[12] = 48 h, 10 µM, compound concentration 10 uM, replicate 2

## CCCS(=O)(=O)c1nc(NC2CC2)cc(-c2ccc3c(ccn3C3CC(C)(C)NC(C)(C)C3)c2)n1
[1]
  Population Apoptotic (%): 39%
  Population Fragmented Nuclei (%): 16%
  Population Healthy Nuclei (%): 62%
  Population Hoechst High Intensity Objects (%): 6%
  Population Membrane Permeable-Phenotype (%): 8%
  Population Mitochondria Different-Phenotype (%): 30%
  Population Mitotic Cells (%): 60%
  Population Normal (%): 93%
  Population Pyknosed Nuclei (%): 21%
  Population Tubulin-Different-Phenotype (%): 24%
  Total Cell Count: 588
[2]
  Population Apoptotic (%): 38%
  Population Fragmented Nuclei (%): 14%
  Population Healthy Nuclei (%): 71%
  Population Hoechst High Intensity Objects (%): 5%
  Population Membrane Permeable-Phenotype (%): 5%
  Population Mitochondria Different-Phenotype (%): 41%
  Population Mitotic Cells (%): 61%
  Population Normal (%): 94%
  Population Pyknosed Nuclei (%): 13%
  Population Tubulin-Different-Phenotype (%): 29%
  Total Cell Count: 1044
[3]
  Population Apoptotic (%): 86%
  Population Fragmented Nuclei (%): 83%
  Population Healthy Nuclei (%): 0%
  Population Hoechst High Intensity Objects (%): 6%
  Population Membrane Permeable-Phenotype (%): 0%
  Population Mitochondria Different-Phenotype (%): 0%
  Population Mitotic Cells (%): 13%
  Population Normal (%): 93%
  Population Pyknosed Nuclei (%): 16%
  Population Tubulin-Different-Phenotype (%): 0%
  Total Cell Count: 142
[4]
  Population Apoptotic (%): 92%
  Population Fragmented Nuclei (%): 75%
  Population Healthy Nuclei (%): 4%
  Population Hoechst High Intensity Objects (%): 7%
  Population Membrane Permeable-Phenotype (%): 100%
  Population Mitochondria Different-Phenotype (%): 38%
  Population Mitotic Cells (%): 7%
  Population Normal (%): 92%
  Population Pyknosed Nuclei (%): 19%
  Population Tubulin-Different-Phenotype (%): 84%
  Total Cell Count: 101
[5]
  Population Apoptotic (%): 50%
  Population Fragmented Nuclei (%): 16%
  Population Healthy Nuclei (%): 67%
  Population Hoechst High Intensity Objects (%): 10%
  Population Membrane Permeable-Phenotype (%): 5%
  Population Mitotic Cells (%): 50%
  Population Normal (%): 89%
  Population Pyknosed Nuclei (%): 16%
  Population Tubulin-Different-Phenotype (%): 9%
  Total Cell Count: 749
[6]
  Population Apoptotic (%): 22%
  Population Fragmented Nuclei (%): 15%
  Population Healthy Nuclei (%): 66%
  Population Hoechst High Intensity Objects (%): 5%
  Population Membrane Permeable-Phenotype (%): 10%
  Population Mitochondria Different-Phenotype (%): 21%
  Population Mitotic Cells (%): 77%
  Population Normal (%): 94%
  Population Pyknosed Nuclei (%): 18%
  Population Tubulin-Different-Phenotype (%): 29%
  Total Cell Count: 1113
[7]
  Population Apoptotic (%): 86%
  Population Fragmented Nuclei (%): 80%
  Population Healthy Nuclei (%): 0%
  Population Hoechst High Intensity Objects (%): 6%
  Population Membrane Permeable-Phenotype (%): 100%
  Population Mitochondria Different-Phenotype (%): 25%
  Population Mitotic Cells (%): 13%
  Population Normal (%): 93%
  Population Pyknosed Nuclei (%): 18%
  Population Tubulin-Different-Phenotype (%): 100%
  Total Cell Count: 151
[8]
  Population Apoptotic (%): 90%
  Population Fragmented Nuclei (%): 73%
  Population Healthy Nuclei (%): 10%
  Population Hoechst High Intensity Objects (%): 7%
  Population Membrane Permeable-Phenotype (%): 96%
  Population Mitochondria Different-Phenotype (%): 75%
  Population Mitotic Cells (%): 10%
  Population Normal (%): 92%
  Population Pyknosed Nuclei (%): 15%
  Population Tubulin-Different-Phenotype (%): 96%
  Total Cell Count: 104
[9]
  Population Apoptotic (%): 37%
  Population Fragmented Nuclei (%): 16%
  Population Healthy Nuclei (%): 69%
  Population Hoechst High Intensity Objects (%): 6%
  Population Membrane Permeable-Phenotype (%): 5%
  Population Mitochondria Different-Phenotype (%): 15%
  Population Mitotic Cells (%): 62%
  Population Normal (%): 93%
  Population Pyknosed Nuclei (%): 14%
  Population Tubulin-Different-Phenotype (%): 14%
  Total Cell Count: 831
[10]
  Population Apoptotic (%): 58%
  Population Fragmented Nuclei (%): 11%
  Population Healthy Nuclei (%): 68%
  Population Hoechst High Intensity Objects (%): 8%
  Population Membrane Permeable-Phenotype (%): 24%
  Population Mitochondria Different-Phenotype (%): 17%
  Population Mitotic Cells (%): 41%
  Population Normal (%): 91%
  Population Pyknosed Nuclei (%): 20%
  Population Tubulin-Different-Phenotype (%): 23%
  Total Cell Count: 1197
[11]
  Population Apoptotic (%): 90%
  Population Fragmented Nuclei (%): 81%
  Population Healthy Nuclei (%): 1%
  Population Hoechst High Intensity Objects (%): 7%
  Population Membrane Permeable-Phenotype (%): 100%
  Population Mitochondria Different-Phenotype (%): 37%
  Population Mitotic Cells (%): 9%
  Population Normal (%): 92%
  Population Pyknosed Nuclei (%): 16%
  Population Tubulin-Different-Phenotype (%): 75%
  Total Cell Count: 198
[12]
  Population Apoptotic (%): 80%
  Population Fragmented Nuclei (%): 73%
  Population Healthy Nuclei (%): 15%
  Population Hoechst High Intensity Objects (%): 8%
  Population Membrane Permeable-Phenotype (%): 97%
  Population Mitochondria Different-Phenotype (%): 81%
  Population Mitotic Cells (%): 19%
  Population Normal (%): 91%
  Population Pyknosed Nuclei (%): 10%
  Population Tubulin-Different-Phenotype (%): 94%
  Total Cell Count: 131

## CCOC(=O)c1c(C)[nH]c2ccc3c(c12)CN1CCc2cc(OC)ccc2C1O3 (centres undefined)
[1]
  Population Apoptotic (%): 72%
  Population Fragmented Nuclei (%): 9%
  Population Healthy Nuclei (%): 81%
  Population Hoechst High Intensity Objects (%): 5%
  Population Membrane Permeable-Phenotype (%): 6%
  Population Mitochondria Different-Phenotype (%): 78%
  Population Mitotic Cells (%): 27%
  Population Normal (%): 94%
  Population Pyknosed Nuclei (%): 8%
  Population Tubulin-Different-Phenotype (%): 72%
  Total Cell Count: 123
[2]
  Population Apoptotic (%): 9%
  Population Healthy Nuclei (%): 76%
  Population Hoechst High Intensity Objects (%): 9%
  Population Membrane Permeable-Phenotype (%): 3%
  Population Mitochondria Different-Phenotype (%): 70%
  Population Mitotic Cells (%): 90%
  Population Normal (%): 90%
  Population Pyknosed Nuclei (%): 14%
  Population Tubulin-Different-Phenotype (%): 62%
  Total Cell Count: 65
[3]
  Population Apoptotic (%): 73%
  Population Fragmented Nuclei (%): 9%
  Population Healthy Nuclei (%): 68%
  Population Hoechst High Intensity Objects (%): 5%
  Population Membrane Permeable-Phenotype (%): 68%
  Population Mitotic Cells (%): 26%
  Population Normal (%): 94%
  Total Cell Count: 135
[4]
  Population Apoptotic (%): 80%
  Population Fragmented Nuclei (%): 2%
  Population Healthy Nuclei (%): 75%
  Population Hoechst High Intensity Objects (%): 11%
  Population Membrane Permeable-Phenotype (%): 70%
  Population Mitochondria Different-Phenotype (%): 100%
  Population Mitotic Cells (%): 20%
  Population Normal (%): 88%
  Population Pyknosed Nuclei (%): 22%
  Population Tubulin-Different-Phenotype (%): 100%
  Total Cell Count: 84
[5]
  Population Apoptotic (%): 41%
  Population Fragmented Nuclei (%): 8%
  Population Healthy Nuclei (%): 79%
  Population Hoechst High Intensity Objects (%): 5%
  Population Membrane Permeable-Phenotype (%): 3%
  Population Mitochondria Different-Phenotype (%): 68%
  Population Mitotic Cells (%): 58%
  Population Normal (%): 94%
  Population Pyknosed Nuclei (%): 12%
  Population Tubulin-Different-Phenotype (%): 40%
  Total Cell Count: 127
[6]
  Population Apoptotic (%): 8%
  Population Fragmented Nuclei (%): 9%
  Population Healthy Nuclei (%): 75%
  Population Membrane Permeable-Phenotype (%): 1%
  Population Mitochondria Different-Phenotype (%): 58%
  Population Mitotic Cells (%): 91%
  Population Pyknosed Nuclei (%): 14%
  Population Tubulin-Different-Phenotype (%): 35%
  Total Cell Count: 65
[7]
  Population Apoptotic (%): 90%
  Population Fragmented Nuclei (%): 13%
  Population Healthy Nuclei (%): 49%
  Population Hoechst High Intensity Objects (%): 4%
  Population Membrane Permeable-Phenotype (%): 78%
  Population Mitochondria Different-Phenotype (%): 100%
  Population Mitotic Cells (%): 9%
  Population Normal (%): 95%
  Population Pyknosed Nuclei (%): 37%
  Population Tubulin-Different-Phenotype (%): 100%
  Total Cell Count: 143
[8]
  Population Apoptotic (%): 89%
  Population Fragmented Nuclei (%): 6%
  Population Healthy Nuclei (%): 52%
  Population Hoechst High Intensity Objects (%): 11%
  Population Membrane Permeable-Phenotype (%): 83%
  Population Mitotic Cells (%): 10%
  Population Normal (%): 88%
  Population Pyknosed Nuclei (%): 41%
  Total Cell Count: 87
[9]
  Population Apoptotic (%): 44%
  Population Fragmented Nuclei (%): 7%
  Population Healthy Nuclei (%): 83%
  Population Hoechst High Intensity Objects (%): 2%
  Population Membrane Permeable-Phenotype (%): 1%
  Population Mitochondria Different-Phenotype (%): 22%
  Population Mitotic Cells (%): 55%
  Population Normal (%): 97%
  Population Pyknosed Nuclei (%): 9%
  Population Tubulin-Different-Phenotype (%): 13%
  Total Cell Count: 115
[10]
  Population Apoptotic (%): 41%
  Population Fragmented Nuclei (%): 8%
  Population Healthy Nuclei (%): 81%
  Population Hoechst High Intensity Objects (%): 7%
  Population Membrane Permeable-Phenotype (%): 9%
  Population Mitochondria Different-Phenotype (%): 27%
  Population Mitotic Cells (%): 58%
  Population Normal (%): 92%
  Population Pyknosed Nuclei (%): 10%
  Population Tubulin-Different-Phenotype (%): 19%
  Total Cell Count: 67
[11]
  Population Apoptotic (%): 100%
  Population Fragmented Nuclei (%): 13%
  Population Healthy Nuclei (%): 50%
  Population Hoechst High Intensity Objects (%): 6%
  Population Membrane Permeable-Phenotype (%): 88%
  Population Mitotic Cells (%): 0%
  Population Normal (%): 93%
  Population Pyknosed Nuclei (%): 35%
  Population Tubulin-Different-Phenotype (%): 100%
  Total Cell Count: 196
[12]
  Population Apoptotic (%): 84%
  Population Fragmented Nuclei (%): 14%
  Population Healthy Nuclei (%): 45%
  Population Hoechst High Intensity Objects (%): 14%
  Population Membrane Permeable-Phenotype (%): 81%
  Population Mitochondria Different-Phenotype (%): 100%
  Population Mitotic Cells (%): 15%
  Population Normal (%): 85%
  Population Pyknosed Nuclei (%): 39%
  Population Tubulin-Different-Phenotype (%): 95%
  Total Cell Count: 121
